Experimental data gathered from unrelated publications.
Each line is one published result; the experiments were not run side by side.
Target: Tyrosine-protein kinase ABL2 (ABL2, Homo sapiens, UniProt P42684)

The remaining activity of `O=C(Nc1cnn(-c2csc(C(=O)NC3COC3)c2)c1)Nc1c(F)cccc1Cl` is reported as 88.7% (enzyme activity; inhibitor; 5 µM).
For `CC(C)(O)[C@H]1CC[C@H](Nc2ccc3ncc(-c4cccc(C(F)(F)F)c4)n3n2)CC1`, the remaining activity was 76.5% (enzyme activity; inhibitor; 1 µM).
The remaining signal of `O=C1NC(=O)c2cc(Nc3ccc(F)cc3)c(Nc3ccc(F)cc3)cc21` is reported as 89.6% (cell-free assay; 0.5 µM).
The inhibition of `CC/C(=N\NC(=O)NCc1cccc(O)c1)c1ccc(O)c(C)c1O` is reported as -0.2% (enzyme activity; inhibitor; 0.1 µM).
With `Nc1ncnc2occ(-c3ccc(NC(=O)Nc4cc(C(F)(F)F)ccc4F)cc3)c12` the remaining signal was 0.65% (cell-free assay; inhibitor; 20 µM).
For `COc1cc2ncnc(Nc3ccc(Oc4ccccc4)cc3C)c2cc1OC`, the inhibition was 16% (enzyme activity; inhibitor; 1 µM).
For `CC(C)(C)c1nc(-c2cccc(NS(=O)(=O)c3c(F)cccc3F)c2F)c(-c2ccnc(N)n2)s1`, the remaining activity was 77% (enzyme activity; inhibitor; radiometric; 1 µM).
For `Cc1ccc(Nc2nccc(N(C)c3ccc4c(C)n(C)nc4c3)n2)cc1S(N)(=O)=O`, the inhibition was 24% (enzyme activity; inhibitor; 0.3 µM).
`CNc1cccc2cc(C(=O)Nc3ccc(C(=O)O)cc3)c(=O)[nH]c12` gave an inhibition of -3.6% (enzyme activity; inhibitor; 10 µM).
`CCN(CC)c1ccc(C2=NNC(=O)CC2C)cc1[N+](=O)[O-]` (stereo not shown) has a remaining activity of 89% (enzyme activity; inhibitor; 10 µM).
With `Cc1nccc(COC(=O)N2C[C@@H]3[C@@H](CNC(=O)c4ccc5[nH]nnc5c4)[C@@H]3C2)n1` the remaining binding was 90% (cell-free assay; competition with immobilised ligand; 1 µM).
`O=C(Nc1cnn(-c2csc(C(=O)NC3COC3)c2)c1)Nc1ccccc1Cl` gave a remaining activity of 92.7% (enzyme activity; inhibitor; 5 µM).
`CC(=O)N1CCC(c2ccc(C(=O)NC3=NCCN3)cc2C(F)(F)F)CC1` has a remaining binding of 100% (cell-free assay; competition with immobilised ligand; 1 µM).
`Cc1ccc(C(=O)NCc2ccsc2)cc1C#Cc1cn(C(C)C)c2ncnc(N)c12` gave an activity vs control of 6% (enzyme activity; inhibitor; 1 µM).
With `COc1cc(-c2cn(C3CCc4ccccc4N(CC(F)(F)F)C3=O)nn2)ccc1-n1ccc(C)n1` (stereo not shown) the remaining binding was 100% (cell-free assay; competition with immobilised ligand; 1 µM).
For `Cc1ccc(C(=O)Nc2ccc(CN3CCN(C)CC3)c(C(F)(F)F)c2)cc1C#Cc1cnc2cccnn12`, the remaining activity was 3.2% (enzyme activity; inhibitor; 23.5 nM).
The remaining binding of `Cn1cc(Cl)c2c(Oc3c(F)cc(Nc4cc(Cl)nc(N)n4)cc3F)ccnc21` is reported as 99% (cell-free assay; competition with immobilised ligand; 0.1 µM).
For `CNC(=O)c1cc(Oc2ccc(NC(=O)Nc3ccc(Cl)c(C(F)(F)F)c3)cc2)ccn1`, the inhibition was 48% (enzyme activity; inhibitor; 10 µM).
`CN(C)c1ncnc(-c2ccc3nc(Nc4cc(CN5CCN(C(=O)CC(F)(F)F)CC5)ccn4)[nH]c3c2)c1Cl` has a remaining binding of 71% (cell-free assay; competition with immobilised ligand; 1 µM).
`Clc1ccc(Nc2nnc(Cc3ccncc3)c3ccccc23)cc1` has a remaining signal of 101% (cell-free assay; 0.5 µM).
For `Cc1nc(N2CC[C@@H](O)C2)ncc1-c1cc(C(F)(F)F)cc2[nH]ncc12`, the remaining binding was 60% (binding; competition with immobilised ligand; 1 µM).
`Cc1cc(NC(=O)c2cccc3cc(-c4cccc5[nH]nc(N)c45)ccc23)ccc1F` has an activity vs control of 122% (enzyme activity; inhibitor; 0.1 µM).
